From PubChem BioAssay AID492951 (Molecular Libraries Program, Specialized Chemistry Center, …, 2010)
The source made the active and inactive calls.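 Rule for the calls: active = inhibition above 10%; inactive = the rest.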

Biological target: Hexokinase-4 (Homo sapiens) (UniProt P35557)
Assay: human glucokinase inhibition, counter-screen for TbHK1 inhibitor project, biochemical, recombinant hGlck (AID 492951)
Settings: G6PDH-coupled NADH absorbance 340 nm, at 10 µM
Procedure, shortened: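 Test system: purified recombinant human glucokinase (HK4) with G6PDH coupling enzyme / Reagent: 20 mM glucose as reaction starter, plus 1 mM ATP / Timing: 10 min room-temperature compound-enzyme preincubation before glucose addition / Measured by: A340 of NADH / Repeats: three replicates per compound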

Chain of Hexokinase-4 (Homo sapiens) (P35557 whole entry, looked up): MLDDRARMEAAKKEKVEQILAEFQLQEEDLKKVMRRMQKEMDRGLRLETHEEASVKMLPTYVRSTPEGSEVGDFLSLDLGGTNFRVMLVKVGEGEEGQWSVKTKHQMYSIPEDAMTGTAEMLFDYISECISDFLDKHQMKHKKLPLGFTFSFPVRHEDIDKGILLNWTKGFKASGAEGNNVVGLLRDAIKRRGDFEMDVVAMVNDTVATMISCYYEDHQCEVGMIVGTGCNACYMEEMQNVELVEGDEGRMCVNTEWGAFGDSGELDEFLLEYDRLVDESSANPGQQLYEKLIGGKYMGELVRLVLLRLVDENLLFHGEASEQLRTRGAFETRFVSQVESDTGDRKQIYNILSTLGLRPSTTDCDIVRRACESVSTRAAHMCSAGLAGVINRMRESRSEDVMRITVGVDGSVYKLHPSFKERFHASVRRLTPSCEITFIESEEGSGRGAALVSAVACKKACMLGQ

Row | Compound | outcome
1 | O=C1CCN(C(=O)Nc2cc(Cl)ccc2C(=O)O)CC1 | inactive
2 | O=c1ccsn1-c1ccccc1 | inactive
